Screening data as filed in PubChem BioAssay.
ABCB1 block = ABCB1 efflux pump inhibitors, primary screen, cell-based, multiplex, flow cytometry, ABCG2 counter-screen; ATP-dependent translocase ABCB1 (Homo sapiens), P08183; CCRF-Adr cells, JC-1 efflux; inhibition, % at 6.6 µM; actives 0.067% (n = 190,000); AID 1326, 2008; in the data active means inhibition above about 40%;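 further: higher value means more JC-1 retained so stronger ABCB1 efflux block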
MEKK2wt PB1 HTS = modulators of MEK5 binding to wildtype MEKK2, primary screen, biochemical, multiplex bead flow cytometry, Alexa488-MEK5; Mitogen-activated protein kinase kinase kinase 2 (Homo sapiens), Q9Y2U5; Alexa488-MEK5 binding to MEKK2 WT; actives lie on both sides; binding response (% of control), % at 10 µM; actives 1.1% (n = 290,000); AID 1531, 2009; in the data active means binding response below about 67% or above about 130%
MEKK3 PB1 HTS = modulators of MEKK3-MEK5 PB1 binding, primary screen, biochemical, wildtype MEKK3, multiplex bead flow cytometry, Alexa488-MEK5; Mitogen-activated protein kinase kinase kinase 3 (Homo sapiens), Q99759; bead-based flow cytometry, Alexa488-MEK5 binding to MEKK3; actives lie on both sides; 0 = blocked by unlabeled MEK5, 100 = vehicle; binding response (% of control), % at 10 µM; actives 1.4% (n = 290,000); AID 1529, 2009;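 active means binding response more than 3 SD above or below the average of its plate-row segment, actives on both sides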;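 further: Alexa488 bead fluorescence after subtracting the streptavidin-only scavenger bead signal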
WT yeast gro inh = growth inhibition of WT strain, primary screen, mitochondrial fusion inhibitor project, WT and mutant strains, chemical genetic | AID 1362, 2008 | mitochondrial fusion phenotypic screen | actives 2.1% (n = 190,000) | inhibition, % at 10 µM; in the data active means inhibition above about 58%; tested in S. cerevisiae
ABCG2 block = ABCG2 efflux pump inhibitors, primary screen, multiplex with ABCB1, IgMXP3 cells, flow cytometry. Broad substrate specificity ATP-binding cassette transporter ABCG2 (Homo sapiens), Q9UNQ0. JC-1 efflux. inhibition, % at 6.6 µM. AID 1325, 2008. actives 0.1% (n = 190,000);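 active means inhibition above 80%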
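System: two drug-resistant human cell lines, ABCG2 and ABCB1; controls: nicardipine high and DMSO low controls; times: 10 min exposure at 25 °C with rotation, no wash; detection: flow cytometry of retained JC-1 fluorescence; read-out basis: percent efflux inhibition, scaled nicardipine 100% to DMSO 0%; doses: one concentration, 6.6 µM final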
MEKK2 mut-MEK5 = MEK5 binding signal on mutant MEKK2 PB1, primary screen, biochemical, multiplex bead flow cytometry, Alexa488-MEK5. Alexa488-MEK5 binding to MEKK2 mutant. percent response, % at 10 µM. actives 0.35% (n = 290,000). AID 1530, 2009; in the data active means percent response above about 24%, passing the limit was not always enough
ABCB1 confirm = ABCB1 efflux pump inhibitors, confirmation, cell-based, single point, ABCG2 counter-screen | shares compounds with ABCG2 block | CCRF-Adr cells, JC-1 efflux, flow cytometry | inhibition, % at 6.6 µM | actives 7% (n = 270);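 active means inhibition of pump activity above 50%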
ABCG2 confirm = ABCG2 efflux pump inhibitors, confirmation, single point, IgMXP3 cells, ABCB1 counter-screen paired | shares compounds with ABCG2 block | JC-1 efflux, flow cytometry | inhibition, % at 6.6 µM | actives 6% (n = 270) | AID 1453, 2008;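 active means inhibition above 50%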
IgMXP3 autofluor = compound autofluorescence in ABCG2-expressing IgMXP3 cells, confirmation, artefact control for ABC transporter inhibitor project, cell-based, 488/530 nm, flow cytometry; shares compounds with ABCG2 block; compound autofluorescence 488/530 nm; hits give high values; fluorescence at 6.6 µM; actives 30% (n = 270); AID 1480, 2009;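 active means fluorescence in ABCG2-expressing cells above the plate's control-well mean plus 3 SD, cut at about 15 in these data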
CCRF autofluor = compound autofluorescence in ABCB1-expressing CCRF-Adr cells, confirmation, artefact control for ABC transporter inhibitor project, cell-based, 488/530 nm, flow cytometry. shares compounds with ABCG2 block. compound autofluorescence 488/530 nm; hits give high values. fluorescence at 6.6 µM. actives 30% (n = 270). AID 1483, 2009;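 active means fluorescence beyond the plate control mean plus 3 SD, with a fluorescence-to-maximum score over 2, cut at about 25 in these data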
Of the large screens only hits and unclear results are named; the others gave an inactive call (follow-up assays come after a bar, where shown). Only some compounds are listed: those with a hit (about 3.5% of all), similar ones and a draw of the others.

Cc1ccc(/C=N/NC(=O)Cc2c(F)cccc2Cl)s1	none (no result: ABCB1 block, WT yeast gro inh, ABCG2 block)
CC12COC3(C(=O)Nc4ccc([N+](=O)[O-])cc4)CC1CCC32C (configuration not stated)	ABCG2 block 112 | ABCB1 confirm inactive | ABCG2 confirm inactive | IgMXP3 autofluor inactive | CCRF autofluor inactive
CC(OC(=O)C1=COCCO1)C(=O)Nc1ccccc1C#N (configuration not stated)	none
CC(=O)/C(=C\Nc1ccc(OCc2ccccc2)cc1)c1ccccc1	none
CCOC(=O)C1=C(O)/C(=C/c2ccc(OCC(=O)O)c(OC)c2)SC1=Nc1ccc(OCC)cc1	ABCB1 block 50 | ABCB1 confirm inactive | ABCG2 confirm inactive | IgMXP3 autofluor inactive | CCRF autofluor inactive
CCCc1c(C)nc(N2CCN(c3ccccc3OC)CC2)[nH]c1=O	none (no result: ABCB1 block, WT yeast gro inh, ABCG2 block)
c1ccc(-c2noc(-c3cccc4ccccc34)n2)cc1	WT yeast gro inh 67
Cc1cc(OCCCn2ccnc2)cc(C)c1Cl	WT yeast gro inh 66
O=C(C1CCN(S(=O)(=O)c2ccccc2)CC1)N1CCCCCC1	none (no result: ABCB1 block, WT yeast gro inh, ABCG2 block)
COc1ccccc1CCC(=O)Nc1ncc(C)s1	none (no result: ABCB1 block, WT yeast gro inh, ABCG2 block)
CCC(Cc1ccccc1)n1c(=S)[nH]c2ccccc2c1=O (configuration not stated)	MEKK3 PB1 HTS 136, ABCG2 block 100, MEKK2 mut-MEK5 active (no result: MEKK2wt PB1 HTS) | ABCB1 confirm inactive | ABCG2 confirm inactive | IgMXP3 autofluor 23 | CCRF autofluor 57
Cc1ccc(NC(=O)Nc2ccccc2)cc1[N+](=O)[O-]	ABCG2 block 95 | ABCB1 confirm inactive | ABCG2 confirm inactive | IgMXP3 autofluor inactive | CCRF autofluor inactive
CC1=CCC2C(=O)N(c3cccc(C(=O)Nc4ccccc4Cl)c3)C(=O)C2C1 (configuration not stated)	none (no result: ABCB1 block, WT yeast gro inh, ABCG2 block)
Cc1nn(C(C)(C)C)c(OC(=O)c2ccc3c(c2)OCO3)c1S(=O)(=O)c1ccccc1	none
COc1ccc2cnnc(SCC(=O)Nc3ccc(C(C)=O)cc3)c2c1OC	none
COc1ccc(O)c(/C=c2/sc3nc4cc(C)c(C)cc4n3c2=O)c1	none
CCc1ccc(C(=O)/C=C/c2ccc([N+](=O)[O-])o2)cc1	WT yeast gro inh 60
